Test results: ChEMBL document CHEMBL1123430, “Potential tumor- or organ-imaging agents. 26. Polyiodinated 2-substituted triacylglycerols as hepatographic agents” (J Med Chem, 1986)

These molecules were tested on Rattus norvegicus (assay: Percentage […]/CH3OH extract of the radiolabeled compound in rat plasma 5 minutes after iv administration). Settings: not given.
Format: functional
In short: (§1)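 Liver and plasma were taken at 5 or 30 min. Plasma was extracted by a modified Folch procedure, and liver was homogenized and extracted. Extracts were run on TLC in hexane/ethyl acetate (5:2) for esters or THF/hexane (1:1) for acids, with unlabeled compound as reference. Plates were cut into 1-cm strips and counted. Values are percent ± SEM, n = 3-5.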
Molecule CCCCCCCCCCCCCCCC(=O)OCC(COC(=O)CCCCCCCCCCCCCCC)OC(=O)Cc1c(I)cc(I)c(N)c1I has an Activity of 89.4%.

What follows are molecules tested on Rattus norvegicus (assay: Polyacrylamide Gel Electrophoresis (PAGE) analysis of rat plasma 30 minutes after intravenous administration of radiolabeled compound (below albumin)). Settings: not given.
Format: functional, organism-based
In short: (§2)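 Gels were sectioned and counted in a γ counter. Radioactivity in each band (stacking gel, LDL, HDL, albumin, below albumin) is expressed as a percentage of the total radioactivity applied to the gel, ± SEM, n = 3-5.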
For CCCCCCCCCCCCCCCC(=O)OCC(COC(=O)CCCCCCCCCCCCCCC)OC(=O)Cc1c(I)cc(I)c(N)c1I, the Concentration was 0.5.

Each molecule was assayed on Rattus norvegicus (assay: Distribution of radioactivity of radiolabeled compound in liver of female rats 30 minutes after intravenous administration). Settings: in vivo, 0.5 h.
Format: ADME, organism-based
Work on CCCCCCCCCCCCCCCC(=O)OCC(COC(=O)CCCCCCCCCCCCCCC)OC(=O)Cc1c(I)cc(I)c(N)c1I yielded a Dose of 4%.

What follows are molecules tested on Rattus norvegicus (assay: Percentage […]/CH3OH extract of the radiolabeled compound in rat liver 5 minutes after iv administration). Settings: not given.
Format: functional
In short: as §1
CCCCCCCCCCCCCCCC(=O)OCC(COC(=O)CCCCCCCCCCCCCCC)OC(=O)Cc1c(I)cc(I)c(N)c1I showed an Activity of 91.2%.

What follows are molecules tested on Rattus norvegicus (assay: Percentage […]/CH3OH extract of the radiolabeled compound in rat plasma 30 minutes after iv administration). Settings: not given.
Format: functional
In short: as §1
In the case of CCCCCCCCCCCCCCCC(=O)OCC(COC(=O)CCCCCCCCCCCCCCC)OC(=O)Cc1c(I)cc(I)c(N)c1I, the Activity is reported as 81.5%.

The molecules below were run on Rattus norvegicus (assay: Polyacrylamide Gel Electrophoresis (PAGE) analysis of rat plasma 5 minutes after intravenous administration of radiolabeled compound (below albumin )). Settings: not given.
Format: functional, organism-based
In short: (§3)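 ¹²⁵I-labeled compound, radioiodinated by exchange in a pivalic acid melt, solubilized in normal saline with Tween 20 and given iv to adult female Sprague–Dawley rats (200–250 g), 5–30 μCi/animal, 3–4 rats per time point. Plasma was run on polyacrylamide gels. Gels were sectioned and gamma counted. Radioactivity per band (stacking gel, LDL, HDL, albumin, below albumin) is given as % of total applied; mean ± SEM, n = 3-5.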
Molecule CCCCCCCCCCCCCCCC(=O)OCC(COC(=O)CCCCCCCCCCCCCCC)OC(=O)Cc1c(I)cc(I)c(N)c1I has a Concentration of 3.2.

Each molecule was assayed on Rattus norvegicus (assay: Distribution of radioactivity of radiolabeled compound in heart of female rats 30 minutes after intravenous administration). Settings: in vivo, 0.5 h.
Format: ADME, organism-based
CCCCCCCCCCCCCCCC(=O)OCC(COC(=O)CCCCCCCCCCCCCCC)OC(=O)Cc1c(I)cc(I)c(N)c1I gave a Dose of 0.68%.

These molecules were tested on Rattus norvegicus (assay: Polyacrylamide Gel Electrophoresis (PAGE) analysis of rat plasma 30 minutes after intravenous administration of radiolabeled compound concentration in stacking gel). Settings: not given.
Format: functional, organism-based
In short: as §2
CCCCCCCCCCCCCCCC(=O)OCC(COC(=O)CCCCCCCCCCCCCCC)OC(=O)Cc1c(I)cc(I)c(N)c1I gave a Concentration of 3%.

What follows are molecules tested on Rattus norvegicus (assay: Distribution of radioactivity of radiolabeled compound in blood of female rats 5 minutes after intravenous administration). Settings: in vivo.
Format: ADME, organism-based
In the case of CCCCCCCCCCCCCCCC(=O)OCC(COC(=O)CCCCCCCCCCCCCCC)OC(=O)Cc1c(I)cc(I)c(N)c1I, the Dose is reported as 6.23%.

What follows are molecules tested on Rattus norvegicus (assay: Distribution of radioactivity of radiolabeled compound in lung of female rats 30 minutes after intravenous administration). Settings: in vivo, 0.5 h.
Format: ADME, organism-based
In the case of CCCCCCCCCCCCCCCC(=O)OCC(COC(=O)CCCCCCCCCCCCCCC)OC(=O)Cc1c(I)cc(I)c(N)c1I, the Dose is reported as 1.34%.

The molecules below were run on Rattus norvegicus (assay: Percentage parent compound in rat liver 5 minutes after iv administration of the radiolabeled compound by thin-layer chromatography). Settings: not given.
Format: functional
In short: as §1
Molecule CCCCCCCCCCCCCCCC(=O)OCC(COC(=O)CCCCCCCCCCCCCCC)OC(=O)Cc1c(I)cc(I)c(N)c1I has an Activity of 91.7%.

Each molecule was assayed on Rattus norvegicus (assay: Distribution of radioactivity of radiolabeled compound in blood of female rats 30 minutes after intravenous administration). Settings: in vivo, 0.5 h.
Format: ADME, organism-based
CCCCCCCCCCCCCCCC(=O)OCC(COC(=O)CCCCCCCCCCCCCCC)OC(=O)Cc1c(I)cc(I)c(N)c1I was tested, and the Dose was 6.5%.

What follows are molecules tested on Rattus norvegicus (assay: Distribution of radioactivity of radiolabeled compound in kidney of female rats 5 minutes after intravenous administration). Settings: in vivo.
Format: ADME, organism-based
For CCCCCCCCCCCCCCCC(=O)OCC(COC(=O)CCCCCCCCCCCCCCC)OC(=O)Cc1c(I)cc(I)c(N)c1I, the Dose was 0.93%.

Each molecule was assayed on Rattus norvegicus (assay: Polyacrylamide Gel Electrophoresis (PAGE) analysis of rat plasma 5 minutes after intravenous administration of radiolabeled compound in stacking gel). Settings: not given.
Format: functional, organism-based
In short: as §3
CCCCCCCCCCCCCCCC(=O)OCC(COC(=O)CCCCCCCCCCCCCCC)OC(=O)Cc1c(I)cc(I)c(N)c1I showed a Concentration of 9%.

These molecules were tested on Rattus norvegicus (assay: Percentage parent compound in rat plasma 30 minutes after iv administration of the radiolabeled compound by thin-layer chromatography). Settings: not given.
Format: functional
In short: as §1
CCCCCCCCCCCCCCCC(=O)OCC(COC(=O)CCCCCCCCCCCCCCC)OC(=O)Cc1c(I)cc(I)c(N)c1I was tested, and the Activity was 91.9%.

Each molecule was assayed on Rattus norvegicus (assay: Percentage parent compound in rat liver 30 minutes after iv administration of the radiolabeled compound by thin-layer chromatography). Settings: not given.
Format: functional
In short: as §1
Work on CCCCCCCCCCCCCCCC(=O)OCC(COC(=O)CCCCCCCCCCCCCCC)OC(=O)Cc1c(I)cc(I)c(N)c1I yielded an Activity of 89%.

These molecules were tested on Rattus norvegicus (assay: Percentage […]/CH3OH extract of the radiolabeled compound in rat liver 30 minutes after iv administration). Settings: not given.
Format: functional
In short: as §1
CCCCCCCCCCCCCCCC(=O)OCC(COC(=O)CCCCCCCCCCCCCCC)OC(=O)Cc1c(I)cc(I)c(N)c1I was tested, and the Activity was 83.1%.

Each molecule was assayed on Rattus norvegicus (assay: Polyacrylamide Gel Electrophoresis (PAGE) analysis of rat plasma 30 minutes after intravenous administration of radiolabeled compound in low-density lipoprotein). Settings: not given.
Format: functional, organism-based
In short: as §2
In the case of CCCCCCCCCCCCCCCC(=O)OCC(COC(=O)CCCCCCCCCCCCCCC)OC(=O)Cc1c(I)cc(I)c(N)c1I, the Concentration is reported as 41.2%.

What follows are molecules tested on Rattus norvegicus (assay: Polyacrylamide Gel Electrophoresis (PAGE) analysis of rat plasma 30 min after intravenous administration of radiolabeled compound in albumin). Settings: not given.
Format: functional, organism-based
In short: as §2
In the case of CCCCCCCCCCCCCCCC(=O)OCC(COC(=O)CCCCCCCCCCCCCCC)OC(=O)Cc1c(I)cc(I)c(N)c1I, the Concentration is reported as 1.9.

The molecules below were run on Rattus norvegicus (assay: Distribution of radioactivity of radiolabeled compound in liver of female rats 5 minutes after intravenous administration). Settings: in vivo.
Format: ADME, organism-based
Molecule CCCCCCCCCCCCCCCC(=O)OCC(COC(=O)CCCCCCCCCCCCCCC)OC(=O)Cc1c(I)cc(I)c(N)c1I has a Dose of 2.96%.

These molecules were tested on Rattus norvegicus (assay: Polyacrylamide Gel Electrophoresis (PAGE) analysis of rat plasma 5 minutes after intravenous administration of radiolabeled compound in low-density lipoprotein). Settings: not given.
Format: functional, organism-based
In short: as §3
With CCCCCCCCCCCCCCCC(=O)OCC(COC(=O)CCCCCCCCCCCCCCC)OC(=O)Cc1c(I)cc(I)c(N)c1I the Concentration was 34%.

Each molecule was assayed on Rattus norvegicus (assay: Polyacrylamide Gel Electrophoresis (PAGE) analysis of rat plasma 5 minutes after intravenous administration of radiolabeled compound in high density lipoprotein). Settings: not given.
Format: functional, organism-based
In short: as §3
CCCCCCCCCCCCCCCC(=O)OCC(COC(=O)CCCCCCCCCCCCCCC)OC(=O)Cc1c(I)cc(I)c(N)c1I gave a Concentration of 50.5.

Each molecule was assayed on Rattus norvegicus (assay: Percentage parent compound in rat plasma 5 minutes after iv administration of the radiolabeled compound by thin-layer chromatography). Settings: not given.
Format: functional
In short: as §1
CCCCCCCCCCCCCCCC(=O)OCC(COC(=O)CCCCCCCCCCCCCCC)OC(=O)Cc1c(I)cc(I)c(N)c1I gave an Activity of 97.7%.

These molecules were tested on Rattus norvegicus (assay: Polyacrylamide Gel Electrophoresis (PAGE) analysis of rat plasma 30 minutes after intravenous administration of radiolabeled compound in high density lipoprotein). Settings: not given.
Format: functional, organism-based
In short: as §2
CCCCCCCCCCCCCCCC(=O)OCC(COC(=O)CCCCCCCCCCCCCCC)OC(=O)Cc1c(I)cc(I)c(N)c1I gave a Concentration of 53.4%.

The molecules below were run on Rattus norvegicus (assay: Distribution of radioactivity of radiolabeled compound in lung of female rats 5 minutes after intravenous administration). Settings: in vivo.
Format: ADME, organism-based
In the case of CCCCCCCCCCCCCCCC(=O)OCC(COC(=O)CCCCCCCCCCCCCCC)OC(=O)Cc1c(I)cc(I)c(N)c1I, the Dose is reported as 1.41%.

What follows are molecules tested on Rattus norvegicus (assay: Distribution of radioactivity of radiolabeled compound in kidney of female rats 30 minutes after intravenous administration). Settings: in vivo, 0.5 h.
Format: ADME, organism-based
Work on CCCCCCCCCCCCCCCC(=O)OCC(COC(=O)CCCCCCCCCCCCCCC)OC(=O)Cc1c(I)cc(I)c(N)c1I yielded a Dose of 0.87%.

The molecules below were run on Rattus norvegicus (assay: Distribution of radioactivity of radiolabeled compound in heart of female rats 5 minutes after intravenous administration). Settings: in vivo.
Format: ADME, organism-based
Molecule CCCCCCCCCCCCCCCC(=O)OCC(COC(=O)CCCCCCCCCCCCCCC)OC(=O)Cc1c(I)cc(I)c(N)c1I has a Dose of 0.63%.

What follows are molecules tested on Rattus norvegicus (assay: Polyacrylamide Gel Electrophoresis (PAGE) analysis of rat plasma 5 min after intravenous administration of radiolabeled compound in albumin). Settings: not given.
Format: functional, organism-based
In short: as §2
Work on CCCCCCCCCCCCCCCC(=O)OCC(COC(=O)CCCCCCCCCCCCCCC)OC(=O)Cc1c(I)cc(I)c(N)c1I yielded a Concentration of 3.3.
